Test results as given in ChEMBL document CHEMBL3992541, “Combined treatment with zingerone and its novel derivative synergistically inhibits TGF-β1 induced epithelial-mesenchymal transition, migration and invasion of human hepatocellular carcinoma cells” (2017).
Calls of active or inactive are those of the source. The rule behind the calls is not given here.

Key:
SNU-182 [1] = assay: Inhibition of TGFbeta1-induced epithelial-mesenchymal transition in human SNU182 cells assessed as reduction in MMP2 mRNA expression at 12.5 uM preincubated for 2 hrs followed by TGFbeta1 addition measured after 48 hrs by qRT-PCR method; format: functional, cell-based
How it was run: (§1)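 SNU182 cells pretreated 2 h with single agents (12.5 or 40 µM) or the mixture (20 or 40 µM), then TGF-β 5 ng/ml for 48 h. MMP-2 and MMP-9 mRNA measured by RT-PCR with densitometry and by qRT-PCR, fold change by the 2^-ΔΔCt method. Mean±SD of triplicates.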

SNU-182 [2] = assay: Growth inhibition of human SNU182 cells at <12.5 uM after 48 hrs by CCK8 assay; format: functional, cell-based
SNU-182 [3] = assay: Growth inhibition of human SNU182 cells assessed as cell survival at 12.5 uM after 48 hrs by CCK8 assay relative to control; format: functional; settings: SNU-182, 48 h, read-out: Survival
How it was run: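 SNU182 human hepatocellular carcinoma cells were exposed to compound at 6.25, 12.5, 25, 50 and 100 µM in serum-free DMEM for 48 h. Viability was read by CCK-8, where WST-8 is reduced by cellular dehydrogenases to a soluble formazan, and expressed as survival relative to vehicle control. Values are mean±SD of triplicates.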

SNU-182 [4] = assay: Inhibition of TGFbeta1-induced epithelial-mesenchymal transition in human SNU182 cells assessed as reduction in upregulation of Snail expression at 12.5 uM preincubated for 2 hrs followed by TGFbeta1 addition measured after 48 hrs by Western blot method; format: functional, cell-based
How it was run: (§2)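 SNU182 cells pretreated 2 h with single agents (12.5 or 40 µM) or the mixture (20 and 40 µM), then stimulated with TGF-β1 5 ng/ml for 48 h. E-cadherin and Snail protein detected by Western blot, with GAPDH as loading control.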

SNU-182 [5] = assay: Growth inhibition of human SNU182 cells after 48 hrs by CCK8 assay; format: functional, cell-based
SNU-182 [6] = assay: Inhibition of TGFbeta1-induced epithelial-mesenchymal transition in human SNU182 cells assessed as reduction in MMP9 mRNA expression at 12.5 uM preincubated for 2 hrs followed by TGFbeta1 addition measured after 48 hrs by qRT-PCR method; format: functional, cell-based; how it was run: as §1
SNU-182 [7] = assay: Inhibition of TGFbeta1-induced epithelial-mesenchymal transition in human SNU182 cells assessed as reduction in downregulation of E-cadherin expression at 12.5 uM preincubated for 2 hrs followed by TGFbeta1 addition measured after 48 hrs by Western blot method; format: functional, cell-based; how it was run: as §2

CCCCC/C=C/C(=O)CCc1ccc(O)c(OC)c1 [SHOGAOL]
inhibition (SNU-182 [1]): inactive
growth inhibition (GI) (SNU-182 [2]): inactive
viability at 12.5 µM (SNU-182 [3]): > 90%
inhibition (SNU-182 [4]): inactive
growth inhibition (GI) (SNU-182 [5]): Dose-dependent effect
inhibition (SNU-182 [6]): inactive
inhibition (SNU-182 [7]): inactive
